The species entered for assay [1] is Sus scrofa. Put plainly: Inhibition of pig coronary artery phosphodiesterase peak I cGMP specific and calmodulin sensitive. The conditions noted are these: concentration not given here. A digest of the protocol: (§1)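 Separated peak I and peak II phosphodiesterase forms prepared from pig coronary arteries. Hydrolysis of 1 µM cyclic nucleotide substrate was measured at 30 °C for 30 min, with enzyme diluted to give 10-20% hydrolysis without inhibitor. Compounds were added from 30% Me2SO, giving 3% Me2SO final in all tubes, including controls and blanks. I50 was read from concentration-inhibition curves over 10^-7 to 10^-4 M, or to 10^-3 M if soluble.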

Assay [2] is filed under the species Sus scrofa. Put plainly: Inhibition of Peak II phosphodiesterase from pig coronary arteries at 100 uM.
A short description of assay [3]: Inhibition of Peak I phosphodiesterase from pig coronary arteries. Also on record: species or system Sus scrofa. The settings on record: read-out: I50. The gist of the method: as §1
Assay [4] can be described thus: Inhibition of pig coronary artery cAMP-specific phosphodiesterase. The settings on record: read-out: I50. Also on record: species or system Sus scrofa. The gist of the method: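 Separated peak I and peak II phosphodiesterase forms prepared from pig coronary arteries. Compounds were added from 30% Me2SO, giving 3% Me2SO final in all tubes, including controls and blanks. I50 was read from concentration-inhibition curves over 10^-7 to 10^-4 M, or to 10^-3 M if soluble.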

Assay [5] is filed under the species Sus scrofa. Put plainly: Inhibition of pig coronary artery phosphodiesterase peak I cGMP specific and calmodulin sensitive at 100 uM.
For assay [6], the species on record is Sus scrofa. Put plainly: Inhibition of pig coronary artery phosphodiesterase peak II cyclic AMP specific at 100 uM.

Turning to `CC(C)Cn1c(=O)n(CC(=O)O)c(=O)c2[nH]cnc21`, the inhibition in the assay filed under Sus scrofa [1] amounted to 2.4%; in the assay filed under Sus scrofa [2], 1.9%.

Take `CC(C)Cn1c(=O)n(C)c(=O)c2[nH]c(CCl)nc21`: the IC50 in assay [3] was 8.9 µM. The compound also registered an inhibition in the assay filed under Sus scrofa [2] of 28%.

With `CC(C)Cn1c(=O)n(C)c(=O)c2[nH]c(CCC(=O)O)nc21`, the IC50 in assay [3] stood at 45 µM. Further, the inhibition in the assay filed under Sus scrofa [2] was found to be 12%.

Turning to `Cn1c(=O)c2nc[nH]c2n(C)c1=O` [THEOPHYLLINE], the IC50 in assay [3] is 100 µM.

As for `CC(C)=CCc1nc2c([nH]1)c(=O)n(C)c(=O)n2CC(C)C`, the IC50 in assay [3] was found to be 6.3 µM. In the assay listed under Sus scrofa [2], the inhibition is 21%.

In the case of `CC(C)CCn1c(=O)c2[nH]cnc2n(CC(C)C)c1=O`, the IC50 was found to be 17 µM in assay [4] and 86 µM in assay [3].

On to `CC(C)Cn1c(=O)n(C)c(=O)c2[nH]nnc21`, for which the results for the inhibition in the assay filed under Sus scrofa [5] and in the assay filed under Sus scrofa [6] were 35% and 1%, respectively.

With `C=C(C)Cn1c(=O)n(C)c(=O)c2nc[nH]c21`, the IC50 in assay [4] was 36 µM; in assay [3], 10 µM.

`Cn1c(=O)c2nc[nH]c2n(CCO)c1=O`: the inhibition in the assay listed under Sus scrofa [5] stood at 30%; in the assay filed under Sus scrofa [2], 23%.

With `CC(C)Cn1c(=O)n(C)c(=O)c2[nH]c(CO)nc21`, the results for the IC50 in assay [4] and in assay [3] were 283 µM and 9.4 µM, respectively.

As to `CC(C)Cn1c(=O)n(C)c(=O)c2[nH]c(CCCO)nc21`, in assay [3], the IC50 was 11 µM. The inhibition in the assay filed under Sus scrofa [2] was found to be 29%.

Take `C=C(C)Cn1c(=O)n(CCC(C)C)c(=O)c2nc[nH]c21`: the inhibition in the assay listed under Sus scrofa [5] was determined as 38%; in the assay listed under Sus scrofa [2], 42%.

Consider `COCc1nc2c([nH]1)c(=O)n(C)c(=O)n2CC(C)C`, for which the figures for the IC50 in assay [4] and in assay [3] were 212 µM and 5.2 µM, respectively.

For the compound `CC(C)Cn1c(=O)n(C)c(=O)c2[nH]c(N(C)C)nc21`, the IC50 in assay [3] worked out at 1.6 µM. The compound further displayed an inhibition in the assay filed under Sus scrofa [2] of 33%.

For `C=CCn1c(=O)n(C)c(=O)c2nc[nH]c21`, the IC50 in assay [4] is 52 µM; in assay [3], 25 µM.

Turning to `CC(=O)OCCn1c(=O)n(C)c(=O)c2nc[nH]c21`, the results for the inhibition in the assay filed under Sus scrofa [5] and in the assay listed under Sus scrofa [2] were 43% and 27%, respectively.

On to `COC(=O)Cn1c(=O)c2nc[nH]c2n(CC(C)C)c1=O`, for which the inhibition was 26% in the assay listed under Sus scrofa [5] and 40% in the assay filed under Sus scrofa [2].

Take `COC(=O)CCc1nc2c(=O)n(C)c(=O)n(CC(C)C)c2[nH]1`: the IC50 in assay [3] turned out to be 9.8 µM. In the assay filed under Sus scrofa [2], this compound gave an inhibition of 30%.

`CNc1nc2c(=O)n(C)c(=O)n(CC(C)C)c2[nH]1`: in assay [3], the IC50 was determined as 1.2 µM. Moreover, the inhibition in the assay listed under Sus scrofa [2] came out at 39%.

As a reminder, the inhibition is the change of the read-out against control, counted positive when it falls. Low readings indicate a weak effect, high ones a strong effect.

Source of the values: ChEMBL document CHEMBL1121867, “Inhibition of separated forms of cyclic nucleotide phosphodiesterase from pig coronary arteries by 1,3-disubstituted and 1,3,8-trisubstituted xanthines” (J Med Chem, 1981).
